The nature of assay [1]: Cytotoxic activity against BSC cells. In kind it is cell-based. Conditions: Cercopithecidae. Summed up: (§1)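 Cytotoxicity was scored visually in uninfected HFF or BSC-1 monolayers within the plaque-reduction assays. Drug-induced cytopathology was read at 35- and 60-fold magnification on a 0 to 4+ scale on the day plaques were stained and counted.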
Assay [2] concerns Human alphaherpesvirus 1. Kind of assay: Inhibition of herpes simplex virus (HSV-1) in plaque reduction assay. In kind it is functional, organism-based. An outline of the steps:
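HSV-1 S-148 strain plaque reduction in BSC-1 monkey kidney monolayers, with about 100 PFU inoculum and compound dissolved in the overlay medium. IC50 came from linear regression of percent inhibition against log concentration, with a positive control in each set.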

Assay [3] relates to Human alphaherpesvirus 1. Kind of assay: Inhibition of herpes simplex virus (HSV-1) in yield reduction assay. The assay is classed as functional, organism-based.
A further assay concerns Human betaherpesvirus 5. Kind of assay: Inhibition of human cytomegalovirus (HCMV) in plaque reduction assay. The assay is classed as functional, organism-based. An outline of the steps: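 HCMV Towne strain (plaque-purified P0) plaque reduction in HFF monolayers in MEM(E) with 10% FBS. Inoculum held about 50 PFU, with compound dissolved in the overlay medium. IC50 came from linear regression of percent inhibition against log concentration, with ganciclovir or acyclovir positive controls in every set; two to five experiments.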

The test system of the next assay is Neoplastic cell line. Kind of assay: Cytotoxic activity against KB cells. In kind it is cell-based. Conditions: Homo sapiens. An outline of the steps: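 KB cells (human oral epidermoid carcinoma) grown in MEM(H) with 5% FBS. Compound effect on incorporation of radiolabelled precursors into DNA, RNA and protein was measured. IC50s came from linear regression of percent inhibition against log concentration, and the three IC50s were averaged.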

Assay [4] in a line: Cytotoxic activity against HFF cells. Conditions: Homo sapiens. The assay is classed as cell-based. An outline of the steps:
as §1

Assay [5] has as its system L1210. Kind of assay: In vitro inhibition of L1210 cell growth. In kind it is functional, Mus musculus. Also noted: concentration or dose not given beside the values. An outline of the steps: (§2)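 Murine L1210 leukemia cells in static suspension culture in Fischer's medium with compound for 4 days. Growth rate is the ratio of control to treated population doubling time; where the rate changed, the final rate was used. IC50 is the concentration giving 50% of control growth rate; single-concentration value at 100 μM.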

In assay [6] the test system is L1210. Kind of assay: In vitro inhibition of L1210 cell growth to half of the control rate. In kind it is functional, cell-based. Conditions: Mus musculus. Summed up: as §2

Among the data in ChEMBL document CHEMBL1124846, “Synthesis, antiproliferative, and antiviral activity of certain 4-substituted and 4,5-disubstituted 7-[(1,3-dihydroxy-2-propoxy)methyl]pyrrolo[2,3-d]pyrimidines” (J Med Chem, 1990) are IC50, IC90 and Activity values, retold here.

Molecules are shown by their SMILES. Values joined by “and” are separate entries in the source; they are usually repeats but may differ in a detail not shown here. Identical values can stand only once.

Regarding `Nc1nc2c(ncn2COCCO)c(=O)[nH]1` [ACYCLOVIR], the IC50 (as a rule, the concentration at which inhibition is half-maximal) in assay [1] was above 100 µM; in the assay on Human alphaherpesvirus 1 [2], 4 µM; with Human betaherpesvirus 5 it was 63 µM; in the assay with Neoplastic cell line, above 100 µM. It took 7 µM to reach the 90% level in the assay on Human alphaherpesvirus 1 [3] (IC90).
Regarding `OCC(CO)OCn1cc(I)c2c(NO)ncnc21`, the IC50 in the assay with Human alphaherpesvirus 1 [2] is 30 µM; in the assay with Human betaherpesvirus 5, 18 µM and 3.2 µM; in assay [4], above 100 µM; in the assay with L1210 [6], 39 µM. In the assay on L1210 [5], the Activity is recorded as 11%.
With `Nc1ncnc2c1c(Cl)cn2COC(CO)CO`, the IC50 is above 100 µM in assay [1]; 16 µM with Human alphaherpesvirus 1 [2]; 8 µM with Human betaherpesvirus 5; 9.8 µM in the assay with Human betaherpesvirus 5 (Human betaherpesvirus 5); above 100 µM in assay [4]; above 100 µM in the assay on Neoplastic cell line. Further, in the assay with L1210 [6], the midpoint of inhibition, the IC50, lay at 2.3 µM. The IC90 (as a rule, the concentration at which the effect reaches the 90% level) with Human alphaherpesvirus 1 [3] was 22 µM. In addition, the Activity in the assay with L1210 [5] stood at 6%.
For the compound `CCNc1ncnc2c1c(Br)cn2COC(CO)CO`, the IC50 (in assay [1]; in the assay with Human alphaherpesvirus 1 [2]; in the assay with Human betaherpesvirus 5 (Human betaherpesvirus 5); in assay [4]) was above 100 µM each time. In the assay on L1210 [5], this compound showed an Activity of 95%.
Turning to `Nc1ncnc2c1ccn2COC(CO)CO`, the IC50 (in assay [1]; in the assay on Human alphaherpesvirus 1 [2]; in the assay with Human betaherpesvirus 5 (Human betaherpesvirus 5); in assay [4]) was above 100 µM each time. The Activity in the assay on L1210 [5] is 106%.
Regarding `Nc1ncnc2c1c(I)cn2COC(CO)CO`, the IC50 in the assay with Human alphaherpesvirus 1 [2] is 4 µM; in the assay on Human betaherpesvirus 5, 3.1 µM and 0.9 µM; in assay [4], above 100 µM; in the assay with L1210 [6], 2.8 µM. Also, the Activity with L1210 [5] is reported as 6%.
For the compound `OCC(CO)OCn1cc(Cl)c2c(NO)ncnc21`, the concentration for half-maximal inhibition (IC50) in the assay on Human betaherpesvirus 5 was 56 µM and 24 µM and 50 µM; in assay [4], above 100 µM; in the assay with L1210 [6], 75 µM. The compound also yielded an Activity in the assay on L1210 [5] of 41%.
`OCC(CO)OCn1ccc2cncnc21`: the IC50 (with Human betaherpesvirus 5 (Human betaherpesvirus 5); in assay [4]) was above 100 µM in each case. This compound also yielded an Activity in the assay with L1210 [5] of 100%.
